Wnt bcat act: activates Wnt/beta-catenin signaling in a reporter cell assay; activation, % at 9.35 µM; AID 743398; hit rate 1.2% among 300,000; activator, plate reader; in the data active = activation above about 30%, passing the limit was not always enough; inconclusive = no clear call, values can overlap the other calls;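 note: 0% = neutral control wells and 100% = positive control wells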
Casp6 inh: inhibitors of human caspase-6; inhibition, % at 12.5 µM; purified caspase-6, Z-VEID-R110 cleavage fluorescence; hit rate 0.53% among 350,000; AID 686996; P55212;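 active = mean inhibition across replicates at least about 35%, with every replicate also reaching that limit, limit read from the data; inconclusive = only one of the two criteria met; inactive = neither criterion met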;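 note: 0% = median of neutral control wells and 100% = no fluorescence left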
esBAF inh: blocks esBAF chromatin remodeling in mouse ES cells; Bmi1-luciferase knock-in reporter, 24 h; 100% = twice the neutral-well signal; reporter increase, % at 12.5 µM; hit rate 2% among 350,000; AID 602393; in the data active = activation above about 40%; inconclusive = no clear call, values can overlap the other calls;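 note: 0% = median of the plate's neutral control wells and 100% = double that signal; a rise in the Bmi1 reporter signal indicates esBAF inhibition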
NSD2 HMT inh: inhibitors of human histone methyltransferase NSD2; O96028; NSD2 peptide methylation, AlphaScreen, 120 min; inhibition, % at 12.5 µM; hit rate 0.54% among 310,000; AID 743445; in the data active = inhibition above about 50%
Xi reactivation: reactivates the inactive X chromosome in mouse fibroblasts; XiGFP mouse fibroblasts, % GFP-positive cells imaging, 3 d; cells co-treated with 5-aza-dC sensitizer; scaled so ellipticine positive control = 100%; activation, % at 7.58 µM; hit rate 0.055% among 360,000;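 active = mean normalized replicate activation at least 10% and every replicate at or above 10%; inconclusive = only one of the two criteria met; inactive = mean below 10% and not all replicates reach 10%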;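 note: 0% = median of on-plate neutral control wells and 100% = ellipticine 6 µM median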
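Assay system – SV40-immortalized XiGFP fibroblast cells, line 68-5-11 · Buffer or medium – DMEM supplemented with 5-aza-dC as sensitizing agent · Dosing – one concentration, pinned · Benchmarks – positive control ellipticine, 6 µM final · Times – 3 days compound exposure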
MITF act: increases MITF-driven TRPM1 promoter luciferase signal | SK-MEL-5 TRPM1-promoter luciferase, 24 h; % of positive control, neutral wells = 0 | activation, % at 12.5 µM | hit rate 0.75% among 300,000;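 active = mean activation of at least 80% with every replicate also reaching 80%; inconclusive = mean reaches 80% but some replicate falls short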;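 note: 0% = neutral control wells and 100% = parthenolide positive control wells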
* = called active by the depositor; ? = inconclusive; . = no result shown. An excerpt weighted towards active compounds, which were near 3% of everything screened.

SMILES	Wnt bcat act	Casp6 inh	esBAF inh	NSD2 HMT inh	Xi reactivation	MITF act
O=c1cc(-c2cccc(Cl)c2)oc2cccc(O)c12	7	0	39	.	0	14
CC(C)C(=O)Nc1sc2c(c1C(N)=O)CCN(Cc1ccccc1)C2	-3	-1	10	.	0	.
CCCC#Cc1cnc2c(c1)C(=O)N([C@H](C)CO)C[C@H](C)[C@@H](CN(C)C(=O)Nc1ccc(OC)cc1)O2	.	1	-1	.	0	.
Cc1ccnc2nc(C(=O)OCC(=O)c3ccc(NC(=O)CC(C)C)cc3)nn12	-3	0	.	0	0	18
COc1cccc(NC(=O)c2ccc(NC(=O)C(C)(C)C)cc2)c1	13	-3	66*	19	0	72
CCOC(=O)N1CCN(C(=O)Cc2ccccc2[N+](=O)[O-])CC1	0	35*	-12	-2	0	-20
OC[C@H]1O[C@@H](c2nc(-c3nc(-c4ccc(F)cc4)no3)cs2)[C@H](O)[C@@H]1O	61*	4	4	5	0	.
CC(=O)Nc1ccc2c(c1)C(=O)N(C)C[C@@H](C)[C@@H](CN(C)C(C)=O)O2	.	.	.	.	0	.
O=C(CCC1CCCN(C(=O)c2ccncc2)C1)NCc1ccc(F)c(F)c1 (configuration not stated)	-1	-1	.	-4	0	1
CC(=O)N(C1=C(N)C(=O)c2ccccc2C1=O)C(C)C	0	12	.	81*	0	-6
O=C(COc1ccccc1Cl)N1CCc2ccccc21	21	-1	64*	-2	.	66
COCCCOc1ccnc(CS(=O)c2nc3ccccc3[nH]2)c1C (configuration not stated)	26	6	25	.	0	24
COc1cc2c(cc1NC(=O)c1cccnc1)oc1ccccc12	.	.	72*	2	.	71
O=C(/C=C/c1cccnc1)c1ccc(F)cc1	.	.	.	13	.	.
COc1ccc2cc(C(=O)OC(C)C)sc(=O)c2c1OC	.	.	53*	-2	.	39
CNS(=O)(=O)c1ccc(NC(=O)c2csc(C)c2)cc1	0	-5	.	1	0	1
COc1ccc(NC(=O)Nc2ccc(N(C)C)cc2)cc1	65*	.	19	4	.	67
COc1ccc(CNC(=O)C[C@@H]2C[C@@H]3c4cc(NS(C)(=O)=O)ccc4O[C@@H]3[C@H](CO)O2)cc1	.	2	-5	.	0	.
C[C@@H]1CCCCO[C@@H](CN(C)Cc2ccncc2)[C@H](C)CN([C@@H](C)CO)C(=O)c2cc(NC(=O)Nc3ccc4c(c3)OCO4)ccc2O1	.	0	62*	.	0	.
Cc1c(C(=O)/C=C/N(C)C)nnn1-c1ccc(Cl)c(Cl)c1	48*	0	.	-1	0	.
CCOc1nc2c(c(C)nn2-c2ccccc2)c(C)c1CCC(=O)NCCN1CCOCC1	.	.	.	0	.	.
O=C(COC(=O)c1ccc(S(=O)(=O)NCc2ccco2)cc1)Nc1ccccc1	0	2	-2	1	0	-1
CN(C)CCCNc1cc(-c2ccccc2)nc2cc(-c3cccc(F)c3)nn12	-4	-3	-22	-4	0	.
Cc1ccc(NC(=O)CN2C(=O)S/C(=C\c3cc(Cl)c(OCC(=O)O)c(Cl)c3)C2=O)cc1	-3	39*	-1	12	0	8
CN1CCN(C(=S)c2ccc(-c3cc(Cl)ccc3Cl)o2)CC1	1	-4	.	15	0	5
SMILES	Wnt bcat act	Casp6 inh	esBAF inh	NSD2 HMT inh	Xi reactivation	MITF act
COc1ccccc1S(=O)(=O)N[C@@H]1CC[C@H](CC(=O)NCc2cc(F)cc(F)c2)O[C@H]1CO	.	-1	.	.	0	.
CCOC(=O)/C(=C/c1ccc(N2CCC(c3ccccc3)=N2)cc1)C(C)=O	.	.	.	.	.	47
Cc1cc(C)n(-c2nc3ccccc3s2)n1	52*	-2	.	-3	0	53
CCC1CCCCN1C(=O)COC(=O)c1n[nH]c2ccccc12 (configuration not stated)	-2	.	7	-1	.	10
O=C(COc1ccccc1Br)c1ccc2c(c1)OCO2	13	1	43*	0	0	58
COc1ccc(NC(=O)Nc2ccc3nonc3c2)cc1	39*	-1	.	1	0	.
Clc1ccc(/C=N\Nc2ccccc2)cc1	4	1	42*	3	0	.
NC(=O)c1ccccc1NC(=O)/C=C/c1ccccc1	74*	.	.	16	0	26
O=C(NCCN1CCOCC1)c1cc(-c2ccccc2)on1	47*	.	19	-2	.	7
Cc1ccc(C(=O)NCCCc2ccccc2)c(Cl)c1	18	0	42*	-3	0	101*
O=c1cc(-c2ccccc2)[nH]n1-c1nc2ccccc2[nH]1	.	.	.	-4	.	-13
C[C@H](CO)N1C[C@H](C)[C@H](CN(C)Cc2ccc(-c3ccccc3)cc2)Oc2ccc(NS(C)(=O)=O)cc2CC1=O	.	1	2	.	0	.
CCNC(=O)COc1ccc(F)cc1C(=O)c1cnn(-c2ccccc2)c1	0	1	3	2	0	-11
CO[C@@H]1CN(C)C(=O)c2cc(NC(=O)C3CC3)ccc2OC[C@H](C)N(C(=O)CN2CCOCC2)C[C@H]1C	.	.	1	.	0	.
C[C@@H]1CCCCO[C@@H](CN(C)C(=O)Nc2ccc(F)cc2)[C@H](C)CN([C@H](C)CO)C(=O)c2cc(NC(=O)Nc3ccc(F)cc3)ccc2O1	.	1	7	.	0	.
COc1cccc(NC(=O)c2ccc(C(=O)c3ccccc3)o2)c1	37*	.	38	0	0	?
O=C(Nc1ccc(Cl)cc1F)c1cccc2ccccc12	10	1	47*	-3	0	.
COc1ccccc1-c1nc(COc2ccc(Cl)cc2Cl)no1	54*	-4	.	-1	0	149*
c1ccc(-n2nnc(-c3cccnc3)n2)cc1	28	1	58*	.	0	91*
CCCCN(CC)S(=O)(=O)c1ccc(C(=O)N=c2sc3cc(NC(C)=O)ccc3n2C)cc1	-8	-1	.	-3	1	-9
Cc1noc(C)c1S(=O)(=O)N(C)C[C@H]1Oc2ccc(NC(=O)Cc3cn(C)c4ccccc34)cc2C(=O)N([C@H](C)CO)C[C@@H]1C	.	.	.	.	0	.
COc1ccc2nc(Nc3ccccc3)sc2c1	14	1	37	.	0	95*
